Results from ChEMBL document CHEMBL1126686 (J Med Chem, 1993).

What was measured:
Phosphodiesterase 3 [1] = molecular target: T1, Phosphodiesterase 3 (Homo sapiens, UniProt Q14432+Q13370); experiment: Percentage inhibition against PDE-III (phosphodiesterase III) in guinea pig ventricle at 10 uM; type: protein assay; details: Cavia porcellus, target entry is the homologue from another species
Phosphodiesterase 4 [2] = molecular target: T2, Phosphodiesterase 4 (Homo sapiens, UniProt P27815+Q08499+Q07343+Q08493); experiment: In vitro inhibition of PDE-IV isolated from guinea pig ventricle.; type: protein assay, Cavia porcellus; details: target entry is the homologue from another species
Procedure, shortened: (§1)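 PDE III and PDE IV were each prepared from guinea pig ventricle by anion-exchange chromatography. Activity was measured by the boronate column method with 1 μM cAMP as substrate.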

Phosphodiesterase 4 [3] = molecular target: T2, Phosphodiesterase 4; experiment: In vitro inhibition of PDE-IV isolated from guinea pig ventricle at 10 uM.; type: protein assay; details: Cavia porcellus, target entry is the homologue from another species
Phosphodiesterase 3 [4] = molecular target: T1, Phosphodiesterase 3; experiment: Effective dose against PDE-III for increase in contractility following administration to anaesthetised dogs; details: Canis lupus familiaris; target entry is the homologue from another species
Phosphodiesterase 3 [5] = molecular target: T1, Phosphodiesterase 3; experiment: Percent inhibition of PDE 3 (phosphodiesterase III) from guinea pig ventricle at 10 uM (or 100 uM); type: protein assay; details: Cavia porcellus, target entry is the homologue from another species
Phosphodiesterase 3 [6] = molecular target: T1, Phosphodiesterase 3; experiment: Relative positive inotropic activity (ED50) and PDE 3 inhibition (IC50); type: protein assay; details: Cavia porcellus
Phosphodiesterase 3 [7] = molecular target: T1, Phosphodiesterase 3; experiment: Inhibition of PDE 3 (phosphodiesterase III) from guinea pig ventricle; type: protein assay, Cavia porcellus; details: target entry is the homologue from another species; procedure, shortened: as §1
[8] = test system: cGMP-specific 3',5'-cyclic phosphodiesterase (Sus scrofa); experiment: In vitro inhibition of PDE-V isolated from porcine pulmonary artery at 100 uM.
Phosphodiesterase 4 [9] = molecular target: T2, Phosphodiesterase 4; experiment: In vitro inhibition of PDE-IV isolated from guinea pig ventricle; Not determined.; type: protein assay; details: Cavia porcellus; target entry is the homologue from another species; concentration not given here; procedure, shortened: as §1
[10] = molecular target: cGMP-specific 3',5'-cyclic phosphodiesterase (Homo sapiens) (UniProt O76074); experiment: In vitro inhibition of PDE-V isolated from porcine pulmonary artery at 10 uM.; details: Sus scrofa, target entry is the homologue from another species
Phosphodiesterase 4 [11] = molecular target: T2, Phosphodiesterase 4; experiment: In vitro inhibition of PDE-IV isolated from guinea pig ventricle at 100 uM.; type: protein assay; details: Cavia porcellus, target entry is the homologue from another species

Structure (SMILES) | inhibition (Phosphodiesterase 3 [1]) [%] | IC50 (Phosphodiesterase 4 [2]) [µM] | inhibition (Phosphodiesterase 4 [3]) [%] | also measured
CCCCCCOc1ccccc1-c1nc2ccc[nH]c-2n1 | 0 | 16 |  | 
O=C1CCC(c2ccc(-n3ccnc3)cc2)=NN1 |  |  |  | ED50 (Phosphodiesterase 3 [4]): 0.05 mg/kg
COc1cc([S+](C)[O-])ccc1-c1nc2cccnc2[nH]1 (stereo not given) |  |  |  | inhibition (Phosphodiesterase 3 [5]): 2%; ED50 (Phosphodiesterase 3 [4]): 0.3 mg/kg
c1c[nH]c2nc(-c3ccccc3OC3CCCC3)nc-2c1 | 12 | 19 |  | 
CC1(C)C(=O)Nc2ccc(C3=NNC(=O)CC3)cc21 [INDOLIDAN] |  |  |  | Ratio (Phosphodiesterase 3 [6]): 0.01; ED50 (Phosphodiesterase 3 [4]): 0.007 mg/kg; IC50 (Phosphodiesterase 3 [7]): 0.08 µM
CN(C)CCCOc1ccccc1-c1nc2ccc[nH]c-2n1 | 8 |  | 7 | inhibition [8]: 47%
CCCCCOc1ccccc1-c1nc2ccc[nH]c-2n1 | 0 | 6 |  | 
CCCOc1ccccc1-c1cn2cccnc2n1 | 2 |  | 16 | 
CNCCCOc1ccccc1-c1nc2ccc[nH]c-2n1 | 0 |  | 5 | inhibition [10]: 12%
CCCOc1ccccc1-c1nc2[nH]nnc2c(=O)[nH]1 | 14 |  | 13 | 
CCCCCOc1ccccc1-c1nc2cc[nH]cc-2n1 | 20 |  | 50 | 
c1ccc(COc2ccccc2-c2nc3ccc[nH]c-3n2)cc1 | 0 | 8 |  | 
Cc1[nH]c(=O)c(C#N)cc1-c1ccncc1 |  |  |  | ED50 (Phosphodiesterase 3 [4]): 0.037 mg/kg
COc1cc([S+](C)[O-])ccc1-c1nc2cnccc2[nH]1 (stereo not given) [ISOMAZOLE] |  |  |  | Ratio (Phosphodiesterase 3 [6]): 1.4; inhibition (Phosphodiesterase 3 [5]): 23%; inhibition (Phosphodiesterase 4 [11]): 2%; ED50 (Phosphodiesterase 3 [4]): 0.03 mg/kg; IC50 (Phosphodiesterase 3 [7]): 42 µM
COc1ccccc1-c1nc2cc[nH]cc-2n1 | 6 |  | 20 | 

Further lines, with some results ahead:

inhibition (Phosphodiesterase 3 [1]) [%] | IC50 (Phosphodiesterase 4 [2]) [µM] | inhibition (Phosphodiesterase 4 [3]) [%] | Structure (SMILES) | also measured
0 | 6 |  | CCCCOc1ccccc1-c1nc2ccc[nH]c-2n1 | 
0 |  | 11 | CCCNc1ccccc1-c1nc2ccc[nH]c-2n1 | 
15 | 37 |  | c1c[nH]c2nc(-c3ccccc3OCC3CC3)nc-2c1 | 
7 | 9 |  | ClCCCOc1ccccc1-c1nc2ccc[nH]c-2n1 | 
15 |  | 23 | CCOc1ccccc1-c1nc2ccc[nH]c-2n1 | 
0 |  | 21 | CCCSc1ccccc1-c1nc2ccc[nH]c-2n1 | 
0 | 11 |  | CCCOc1ccccc1-c1nc2ccc[nH]c-2n1 | 
13 |  |  | COc1ccccc1-c1nc2ccc[nH]c-2n1 | inhibition (Phosphodiesterase 4 [9]): 1%
2 |  | 14 | OCCOc1ccccc1-c1nc2ccc[nH]c-2n1 | 
0 |  | 4 | O=[N+]([O-])c1ccccc1-c1nc2ccc[nH]c-2n1 | inhibition [10]: 13%
 | 3 |  | CC(C)COc1ccccc1-c1nc2ccc[nH]c-2n1 | 
0 |  | 0 | CC(C)(C)Oc1ccccc1-c1nc2ccc[nH]c-2n1 | inhibition [10]: 29%
0 |  | 30 | OCCCOc1ccccc1-c1nc2ccc[nH]c-2n1 | 
15 |  | 0 | Oc1ccccc1-c1nc2ccc[nH]c-2n1 | 
2 |  | 0 | CC(=O)Oc1ccccc1-c1nc2ccc[nH]c-2n1 | 
